From ChEMBL document CHEMBL1135396, “Synthesis and inotropic activity of 1-(O-aminoalkyloximes) of perhydroindene derivatives as simplified digitalis-like compounds acting on the Na(+),K(+)-ATPase” (J Med Chem, 2002)

Tests used:
[1] = target: Sodium/potassium-transporting ATPase; assay: 50% displacement of the specific [3H]ouabain binding from the dog kidney Na+/K+ ATPase; type: protein-complex assay, Canis lupus familiaris
How it was run: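 [3H]ouabain binding was measured on isolated, purified dog kidney Na+,K+-ATPase (α1 isoform), with compounds used within 1–4 h of dissolution.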

Cavia porcellus [2] = species: Cavia porcellus; assay: Maximal increase in force of contraction in electrically driven guinea pig left atrium; type: functional, Cardiac atrium
How it was run: (§1)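 Electrically paced guinea pig left atria (platinum electrodes, 1 Hz, 1 ms pulses at twice threshold voltage) were equilibrated for 60 min. Cumulative compound concentrations were then added, each left in contact until maximal response or arrhythmias appeared. Force of contraction was recorded.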

Cavia porcellus [3] = species: Cavia porcellus; assay: Concentration of compound to obtain maximum inotropic activity on electrically driven guinea pig left atrium; type: functional, Cardiac atrium; how it was run: as §1
Cavia porcellus [4] = species: Cavia porcellus; assay: Concentration of compound producing 50% of the maximal increase in force of contraction in electrically driven guinea pig left atrium; type: functional; conditions: Cardiac atrium
How it was run: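 Whole guinea pig left atria were paced through platinum electrodes with 1 Hz square-wave pulses (1 ms, twice threshold voltage) and equilibrated for 60 min. Compounds were then added cumulatively, each concentration held until maximal response or arrhythmia. The concentration giving half-maximal increase in contractile force was calculated from concentration–response curves.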

[5] = target: Sodium/potassium-transporting ATPase; assay: 30% displacement of the specific [3H]ouabain binding from the dog kidney Na+/K+ ATPase; type: protein-complex assay, Canis lupus familiaris
[6] = target: Sodium/potassium-transporting ATPase; assay: 45% displacement of the specific [3H]ouabain binding from the dog kidney Na+/K+ ATPase; type: protein-complex assay, Canis lupus familiaris
[7] = target: Sodium/potassium-transporting ATPase; assay: 35% displacement of the specific [3H]-ouabain binding from the dog kidney Na+/K+ ATPase; type: protein-complex assay, Canis lupus familiaris
[8] = target: Sodium/potassium-transporting ATPase; assay: 20% displacement of the specific [3H]ouabain binding from the dog kidney Na+/K+ ATPase; type: protein-complex assay, Canis lupus familiaris

Row | Compound | IC50 [1] | further results
1 | C[C@]12CC[C@H](O)C[C@H]1CC[C@@H]1[C@@H]2CC[C@]2(C)[C@@H](/C=C/C=N/OCCN)CC[C@]12O | 0.016 µM | Increase (Emax) (Cavia porcellus [2]): 155%; Concentration giving maximal inotropic effect (Cavia porcellus [3]): 0.3 µM
2 | CN(C)CCO/N=C/C=C/[C@H]1CC[C@]2(O)[C@@H]3CC[C@@H]4C[C@@H](O)CC[C@]4(C)[C@H]3CC[C@]12C | 0.025 µM | Increase (Emax) (Cavia porcellus [2]): 191%; Concentration giving maximal inotropic effect (Cavia porcellus [3]): 0.3 µM
3 | CN(C)CCO/N=C/[C@H]1CC[C@]2(O)[C@@H]3CC[C@@H]4C[C@@H](O)CC[C@]4(C)[C@H]3CC[C@]12C | 0.04 µM | Increase (Emax) (Cavia porcellus [2]): 39%
4 | CN(C)CCO/N=C/[C@H]1CC[C@]2(O)CC([C@H]3CC[C@@H](O)CC3)CC[C@]12C (some centres not stated) | 1.6 µM | –
5 | CN(C)CCO/N=C/[C@H]1CC[C@]2(O)CC([C@H]3CC[C@H](O)CC3)CC[C@]12C (some centres not stated) | 1 µM | –
6 | CN(C)CCO/N=C/[C@H]1CC[C@]2(O)C[C@@H](c3ccc(O)cc3)CC[C@]12C | 2.5 µM | –
7 | CN(C)CCO/N=C/C=C/[C@H]1CC[C@]2(O)C[C@@H](C3CCCCC3)CC[C@]12C | 1 µM | EC50 (Cavia porcellus [4]): 20 µM; Increase (Emax) (Cavia porcellus [2]): 50%; Concentration giving maximal inotropic effect (Cavia porcellus [3]): 100 µM
8 | CN(C)CCO/N=C/CC[C@H]1CC[C@]2(O)C[C@@H](C3CCCCC3)CC[C@]12C | 5 µM | –
9 | CC(/C=N/OCCN(C)C)=C\[C@H]1CC[C@]2(O)C[C@@H](C3CCCCC3)CC[C@]12C | 2 µM | –
10 | Cc1ccc([C@H]2CC[C@]3(C)[C@@H](/C=N/OCCN(C)C)CC[C@]3(O)C2)cc1 | 10 µM | –
11 | CN(C)CCO/N=C/[C@H]1CC[C@]2(O)C[C@H](c3ccccc3)CC[C@]12C | – | IC50 [5]: > 100 µM
12 | CN(C)CCCO/N=C/[C@H]1CC[C@]2(O)C[C@@H](C3CCCCC3)CC[C@]12C | 3.2 µM | –
13 | C[C@]12CC[C@H](c3ccc(CO)cc3)C[C@@]1(O)CC[C@@H]2/C=N/OCCN | 2.5 µM | –
14 | CN(C)CCO/N=C/[C@H]1CC[C@]2(O)C[C@H](Cc3ccccc3)CC[C@]12C | – | IC50 [6]: > 100 µM
15 | CN(C)CCCCO/N=C/[C@H]1CC[C@]2(O)C[C@@H](C3CCCCC3)CC[C@]12C | 10 µM | –
16 | CN(C)CCONC[C@H]1CC[C@]2(O)C[C@@H](c3ccccc3)CC[C@]12C | 10 µM | –
17 | CN(C)CCO/N=C/[C@H]1CC[C@]2(O)C[C@@H](C3CCCCC3)CC[C@]12C | 1.6 µM | EC50 (Cavia porcellus [4]): 12 µM; Increase (Emax) (Cavia porcellus [2]): 70%; Concentration giving maximal inotropic effect (Cavia porcellus [3]): 100 µM
18 | C[C@]12CC[C@H](c3cccc(CO)c3)C[C@@]1(O)CC[C@@H]2/C=N/OCCN | 2.5 µM | –
19 | C[C@]12CC[C@H](C3CCCCC3)C[C@@]1(O)CC[C@@H]2/C=C/C=N/N=C(N)N | 16 µM | –
20 | CN(C)CCO/N=C/[C@H]1CC[C@]2(O)C[C@@H](c3ccc(CO)cc3)CC[C@]12C | 8 µM | –
21 | Cc1cccc([C@H]2CC[C@]3(C)[C@@H](/C=N/OCCN(C)C)CC[C@]3(O)C2)c1 | 5 µM | –
22 | C[C@]12CC[C@H](C3CCCCC3)C[C@@]1(O)CC[C@@H]2C1=CC(=O)OC1 | – | IC50 [5]: > 10 µM
23 | C[C@]12CC[C@H](c3ccccc3)C[C@@]1(O)CC[C@@H]2/C=N/OCCN | 4 µM | –
24 | C[C@]12CC[C@H](C3CCCCC3)C[C@@]1(O)CC[C@@H]2/C=N/OCCCN | 0.8 µM | –
25 | C[C@]12CC[C@H](C3CCCCC3)C[C@@]1(O)CC[C@@H]2C/C=N\OCCN | 1.6 µM | –
26 | CN(C)CCO/N=C/[C@H]1CC[C@]2(O)C[C@@H](c3cccc(O)c3)CC[C@]12C | 10 µM | –

Row | Compound | IC50 [1] | further results
27 | C[C@]12CC[C@H](C3CCCCC3)C[C@@]1(O)CC[C@@H]2/C=N/OCCCCN | 13 µM | –
28 | CN(C)CCO/N=C/[C@H]1CC[C@]2(O)C[C@@H](c3cccnc3)CC[C@]12C | 13 µM | –
29 | C[C@]12CC[C@H](c3ccccc3)C[C@@]1(O)CC[C@@H]2/C=N/N=C(N)N | – | IC50 [7]: > 100 µM
30 | CN(C)CCO/N=C/[C@H]1CC[C@]2(O)C[C@@H](c3cccc(CO)c3)CC[C@]12C | 5 µM | –
31 | CC(/C=N/N=C(N)N)=C\[C@H]1CC[C@]2(O)C[C@@H](C3CCCCC3)CC[C@]12C | – | IC50 [7]: > 100 µM
32 | C[C@]12CC[C@H](C3CCCCC3)C[C@@]1(O)CC[C@@H]2CC/C=N/OCCN | 3.2 µM | –
33 | CN(C)CCO/N=C/[C@H]1CC[C@]2(O)C[C@H](CC3CCCCC3)CC[C@]12C | 100 µM | –
34 | C[C@]12CC[C@H](C3CCCCC3)C[C@@]1(O)CC[C@@H]2/C=C/C=N/OCCN | 1 µM | EC50 (Cavia porcellus [4]): 15 µM; Increase (Emax) (Cavia porcellus [2]): 90%; Concentration giving maximal inotropic effect (Cavia porcellus [3]): 100 µM
35 | CN(C)CCO/N=C/[C@H]1CC[C@]2(O)C[C@@H](c3ccc(OCCN(C)C)cc3)CC[C@]12C | 1 µM | –
36 | Cc1cccc([C@H]2CC[C@]3(C)[C@@H](/C=N/OCCN)CC[C@]3(O)C2)c1 | 3.2 µM | –
37 | CN(C)CCO/N=C/[C@H]1CC[C@]2(O)C[C@@H](c3ccncc3)CC[C@]12C | 2.5 µM | –
38 | CN(C)CCO/N=C/[C@H]1CC[C@]2(O)C/C(=C\c3ccccc3)CC[C@]12C | 8 µM | –
39 | CN(C)CCO/N=C/[C@H]1CC[C@]2(O)C/C(=C/c3ccccc3)CC[C@]12C | 50 µM | –
40 | CN(C)CCO/N=C/[C@H]1CC[C@]2(O)C[C@@H](Cc3ccccc3)CC[C@]12C | 3.2 µM | –
41 | CC(/C=N/OCCN)=C\[C@H]1CC[C@]2(O)C[C@@H](C3CCCCC3)CC[C@]12C | 1.3 µM | –
42 | C[C@]12CC[C@H](C3CCCCC3)C[C@@]1(O)CC[C@@H]2/C=N/OCCN | 1 µM | –
43 | C[C@]12CC[C@H](c3ccccc3)C[C@@]1(O)CC[C@@H]2CNOCCN | 20 µM | –
44 | Cc1ccc([C@H]2CC[C@]3(C)[C@@H](/C=N/OCCN)CC[C@]3(O)C2)cc1 | 6.3 µM | –
45 | CN(C)CCO/N=C/[C@H]1CC[C@]2(O)C[C@@H](c3ccccc3)CC[C@]12C | 3.2 µM | –
46 | C[C@]12CCCC[C@@]1(O)CC[C@@H]2/C=N/OCCCN | – | IC50 [8]: > 100 µM
47 | CN(C)CCO/N=C/[C@H]1CC[C@]2(O)C[C@@H](CC3CCCCC3)CC[C@]12C | 4 µM | –
48 | C[C@]12CC[C@H](C3CCCCC3)C[C@@]1(O)CC[C@@H]2/C=N/N=C(N)N | 63 µM | –
49 | CN(C)CCO/N=C\C[C@H]1CC[C@]2(O)C[C@@H](C3CCCCC3)CC[C@]12C | 1.6 µM | –
50 | C[C@]12CC[C@H](O)C[C@H]1CC[C@@H]1[C@@H]2CC[C@]2(C)[C@@H](C3=CC(=O)OC3)CC[C@]12O [DIGITOXIGENIN] | – | Increase (Emax) (Cavia porcellus [2]): 200%; Concentration giving maximal inotropic effect (Cavia porcellus [3]): 3 µM
51 | C[C@H]1O[C@@H](O[C@H]2[C@@H](O)C[C@H](O[C@H]3[C@@H](O)C[C@H](O[C@H]4CC[C@@]5(C)[C@H](CC[C@@H]6[C@@H]5C[C@@H](O)[C@]5(C)[C@@H](C7=CC(=O)OC7)CC[C@]65O)C4)O[C@@H]3C)O[C@@H]2C)C[C@H](O)[C@@H]1O [DIGOXIN] | – | Increase (Emax) (Cavia porcellus [2]): 184%; Concentration giving maximal inotropic effect (Cavia porcellus [3]): 1 µM
